MrgX1 PAM: human MrgX1 positive allosteric modulation, primary screen | Q96LB2 | MrgX1-HEK293, Fluo-4 calcium flux, FDSS; stronger effect = higher value | B-score at 10 µM | 310,000 compounds, 0.63% hits | AID 588675;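 active = plate-corrected calcium response at least 3 library SD above typical, normal starting fluorescence, not activating the receptor alone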;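 also: compound read alongside a low EC10 to EC30 dose of BAM8-22 agonist; peak minus trough fluorescence over baseline measured at the second addition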
Target sequence (Q96LB2 whole entry, looked up): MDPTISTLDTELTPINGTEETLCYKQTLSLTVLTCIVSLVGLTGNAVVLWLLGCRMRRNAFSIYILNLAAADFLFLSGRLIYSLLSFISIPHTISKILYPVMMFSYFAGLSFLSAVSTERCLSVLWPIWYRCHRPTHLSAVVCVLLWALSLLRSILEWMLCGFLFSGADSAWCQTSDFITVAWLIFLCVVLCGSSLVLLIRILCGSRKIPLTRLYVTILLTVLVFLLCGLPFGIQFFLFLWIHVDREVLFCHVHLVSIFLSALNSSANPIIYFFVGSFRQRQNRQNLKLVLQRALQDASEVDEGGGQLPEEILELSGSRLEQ
MrgX1 agonist: human MrgX1 receptor agonism, primary screen; Q96LB2; MrgX1-HEK293 cells, Fluo-4 calcium fluorescence, agonist mode; stronger effect = higher value; B-score at 10 µM; 310,000 compounds, 0.44% hits;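 active = calcium response B-score plate-corrected fluorescence ratio at least 3 library SD, with starting fluorescence B-score inside 5 SD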
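Test system: HEK293 cells stably expressing human MrgX1 receptor; amount: 15,000 cells per well; doses: compound delivered in addition one of three; times: overnight plating before 1 h dye loading; detection: Fluo-4 NW calcium-flux fluorescence, kinetic read; read-out basis: B-scored fluorescence response ratio; controls: positive and negative controls per plate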
MrgX1 antagonist: blocks BAM8-22 activation of human MrgX1 receptor; MRGX1-HEK293 calcium flux, Fluo-4, BAM8-22 antagonism; stronger effect = lower value; 310,000 compounds, 1.3% hits; B-score at 10 µM; Q96LB2; AID 588676;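 active = calcium-response B-score plate-corrected more than 3 library SD below zero, starting fluorescence within 5 deviations, no agonist response on first addition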;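 also: peak minus trough fluorescence over baseline after final BAM8-22 challenge near maximal dose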
RGS4 act: potentiators or activators of RGS4; HEK293 M3R/inducible RGS4, carbachol calcium flux Fluo4; stronger effect = lower value; B-score at 10 µM; 310,000 compounds, 0.92% hits; AID 463111;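 active = B-score of the integrated calcium signal more than 4 SD below the library mean, with starting fluorescence not abnormally high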;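 also: negative B-score means reduced calcium response which marks RGS4 activation or potentiation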
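Material: Inducible-RGS4 HEK293 cells carrying M3 receptor; also added: carbachol at ECmax as muscarinic agonist stimulus; incubation: compound preincubation 20 min at room temperature before agonist; signal: Fluo4-AM (2 µM) calcium-flux fluorescence, kinetic read; measure: integrated calcium ratio converted to B score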
RGS4 inh: inhibitors of human RGS4; P49798; HEK293 M3R/RGS4 inducible, Fluo-4 calcium flux; stronger effect = higher value; triggered by carbachol at its EC20; B-score at 10 µM; 310,000 compounds, 0.45% hits;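 active = B-score, a plate-corrected calcium signal, over three deviations above library mean, with baseline fluorescence within five deviations of library mean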;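 also: RGS4 expression induced by doxycycline in cells with stable M3 receptor; B-score is computed from the integrated fluorescence ratio over baseline after carbachol; higher B-score means a larger calcium signal and so more RGS4 inhibition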
An asterisk follows results filed as active. This is a sample that favours compounds with a hit; in the whole collection about 3.5% have one here.

For CNC(=O)COc1coc(CN2CCN(c3ccc(F)cc3)CC2)cc1=O the results were MrgX1 PAM inactive, MrgX1 agonist inactive, MrgX1 antagonist inactive, RGS4 act inactive and RGS4 inh inactive.
Screening Cc1nc(C2CCC3C4CCC5=CC(=O)CC[C@]5(C)C4CC[C@]23C)cs1 (stereo not given in full) returned MrgX1 PAM inactive, MrgX1 agonist inactive, MrgX1 antagonist inactive, RGS4 act -10* and RGS4 inh inactive.
`CCCN(CCC)CCCNC(=S)Nc1ccc2nc(N3CCN(C)CC3)cc(C)c2c1` gave MrgX1 PAM inactive, MrgX1 agonist 29*, MrgX1 antagonist inactive, RGS4 act inactive and RGS4 inh inactive.
For CCOC(=O)c1ccc(NC(=O)c2c(Cl)cc(C)nc2C)cc1 the results were MrgX1 PAM inactive, MrgX1 agonist inactive, MrgX1 antagonist inactive, RGS4 act inactive and RGS4 inh inactive.
Screening COc1ccc2c(c1)c1nc3ccccc3nc1n2Cc1ccc(OC(C)C)c(OC)c1 returned MrgX1 PAM inactive, MrgX1 agonist inactive, MrgX1 antagonist -6.7*, RGS4 act inactive and RGS4 inh inactive.
For Cc1cc(/C=C2\SC(=S)NC2=O)c(C)n1-c1ccc(O)cc1 the results were MrgX1 PAM inactive, MrgX1 agonist 43*, MrgX1 antagonist inactive, RGS4 act inactive and RGS4 inh inactive.
CCOC(=O)c1sc2nc(CSc3ccccc3)nc(N3CCC(C(N)=O)CC3)c2c1C was read as MrgX1 PAM inactive, MrgX1 agonist inactive, MrgX1 antagonist inactive, RGS4 act inactive and RGS4 inh inactive.
For O=C(O)c1ccc(CNC(=O)c2ccc3c(c2)C(=O)N(Cc2cccnc2)C3=O)cc1 the results were MrgX1 PAM inactive, MrgX1 agonist inactive, MrgX1 antagonist -4.9*, RGS4 act inactive and RGS4 inh inactive.
For Cc1ncc(C[n+]2csc(CCOC(=O)CC34CC5CC(CC(C5)C3)C4)c2C)c(N)n1 the results were MrgX1 PAM inactive, MrgX1 agonist inactive, MrgX1 antagonist inactive, RGS4 act inactive and RGS4 inh inactive.
For CCOc1ccc(N2CC(=O)Nc3ccccc3NCC2=O)cc1 the results were MrgX1 PAM inactive, MrgX1 agonist inactive, MrgX1 antagonist -5.9*, RGS4 act inactive and RGS4 inh inactive.
N#Cc1cc(N)ccc1Sc1ccc(Cl)cc1 was read as MrgX1 PAM inactive, MrgX1 agonist inactive, MrgX1 antagonist inactive, RGS4 act -7* and RGS4 inh inactive.
For CCc1c(C(=O)NNC(=S)Nc2ccc(S(=O)(=O)Nc3ncccn3)cc2)csc1C the results were MrgX1 PAM inactive, MrgX1 agonist inactive, MrgX1 antagonist inactive, RGS4 act inactive and RGS4 inh inactive.
Screening CC(C)(C)C(=O)NC(=S)NNC(=O)C(c1ccccc1)c1ccccc1 returned MrgX1 PAM inactive, MrgX1 agonist 156*, MrgX1 antagonist inactive, RGS4 act -7.4* and RGS4 inh inactive.
Screening COc1ccccc1C(=O)NC(=O)COC(=O)Cn1cnc2c1c(=O)n(C)c(=O)n2C returned MrgX1 PAM inactive, MrgX1 agonist inactive, MrgX1 antagonist inactive, RGS4 act inactive and RGS4 inh inactive.
Cc1ccc(O)c(NC(=O)c2cc(C)no2)c1 was read as MrgX1 PAM inactive, MrgX1 agonist inactive, MrgX1 antagonist inactive, RGS4 act inactive and RGS4 inh inactive.
CC(C)C(C(=O)O)N1C(=O)/C(=C/C=C/c2ccco2)SC1=S (stereo not given) was read as MrgX1 PAM inactive, MrgX1 agonist inactive, MrgX1 antagonist -5.3*, RGS4 act inactive and RGS4 inh inactive.
`O=C(CN1CCCCC1)Nc1ccccc1-c1ccccc1` gave MrgX1 PAM inactive, MrgX1 agonist inactive, MrgX1 antagonist inactive, RGS4 act -10* and RGS4 inh inactive.
CCN=C1S/C(=C\c2ccc(-c3cccc(C(=O)O)c3)o2)C(=O)N1CC was read as MrgX1 PAM inactive, MrgX1 agonist inactive, MrgX1 antagonist inactive, RGS4 act inactive and RGS4 inh inactive.
`Cc1ccc(C)c(N(CC(=O)NCc2ccco2)C(=O)CNS(=O)(=O)c2ccc(F)cc2)c1` gave MrgX1 PAM inactive, MrgX1 agonist inactive, MrgX1 antagonist inactive, RGS4 act inactive and RGS4 inh inactive.
